This is a sample that favours compounds with a hit; in the whole collection about 1.9% have one here.
Jurkat tox 60K: cytotoxicity toward Jurkat T cells, primary screen, cytotoxicity control, cell-based, Jurkat E6.1, 60K MLSMR library | inhibition, % at 4 µM | hit rate 1.2% among 56,000 | Jurkat E6.1 viability, ATP luminescence, 48 h | AID 463, 2006;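 active = inhibition above the mean inhibition of all tested compounds plus 3 SD, cut at about 28% in these data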
HEK293 NFkB inh: inhibitors of PMA/ionomycin-induced NF-kB reporter, primary screen, antigen receptor NF-kB inhibitor project, cell-based, HEK-293 luciferase reporter, luminescence | AID 465, 2006 | HEK-293 NF-kB luciferase reporter | inhibition, % at 3 µM | hit rate 0.21% among 62,000;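 active = inhibition above the mean of all tested compounds plus 3 SD, cut at about 40% in these data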;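 note: 0% = stimulated DMSO wells and 100% = 10 µM reference inhibitor 5653914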
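System – HEK-293 cells with stable firefly luciferase reporter driven by four HIV NF-kB elements · Doses – one dose, 3 µM · Schedule – 1 h compound pre-incubation, 16 h PMA/ionomycin at 37 °C · Technique – luminescence from luciferase substrate reagent · Measure – percent inhibition normalized per plate to DMSO and reference-inhibitor controls · Replicates – tested once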
SKBR3 24h inh: SK-BR-3 proliferation inhibitors, primary screen, cell-based, human, 24 h; SK-BR-3 viability, CellTiter-Glo ATP luminescence; hits give low values; viability, % at 10 µM; hit rate 0.47% among 41,000;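 active = viability at or below the median of all test compounds minus 3 SD, in both replicates if run twice, cut at about 45% in these data; inconclusive = duplicate replicates that disagree with each other; inactive = viability above that cutoff in every replicate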;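 note: 100% = median untreated cell wells and 0% = median positive control drug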
Htt clearance: clearance of mutant huntingtin inclusions, primary screen, imaging, HeLa Exon1htt(103Q)mCFP, confocal imaging | aggregate imaging; zero = plate's median compound well | AID 853, 2007 | hit rate 0.42% among 47,000 | inhibition, % at 1.5 µM;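 active = inhibition of aggregate fluorescence above about 70%, also judged a hit by eye on the cell image, limit read from the data, passing the limit was not always enough; inconclusive = no rule stated for this call; inactive = not judged a hit on image review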;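 note: cells exposed to compound for three days before fixation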
HER2 expr 66K: inhibitors of Her2 protein expression, primary screen, SKBR-3 cells, AlphaScreen, 66K library; Receptor tyrosine-protein kinase erbB-2 (Homo sapiens), P04626; SKBR-3 HER2 protein level, 18-24 h; hits give low values; HER2 level % of control, % at 10 µM; hit rate 0.69% among 65,000;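 active = HER2 level under 5% of the carrier-only control; inconclusive = no clear call, values can overlap the other calls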;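 note: 100% = DMSO carrier and 0% = 500 nM PU-H71 HSP90 inhibitor; lower value means stronger loss of Her2 protein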
Numbers without * were called inactive; ? = inconclusive; . = no result given.

SMILES	Jurkat tox 60K	HEK293 NFkB inh	SKBR3 24h inh	Htt clearance	HER2 expr 66K
Cc1nn(C)c(C)c1Sc1ccc(Br)cc1	5	12	56	-31	-9.0*
CCOC(=O)c1nc(S(C)(=O)=O)ncc1Cl	100*	16	.	.	44
O=C(O)c1ccc2c3c(ncnc13)-c1ccccc1C2=O	6	-2	44*	.	-16*
CCn1c(SCC(=O)N2c3ccccc3Sc3ccc(Cl)cc32)nc2c1c(=O)n(C)c(=O)n2C	.	.	.	61	.
CNC(=O)C1CCCN1S(=O)(=O)c1ccc(OC)cc1 (configuration not stated)	-2	24	81	-47	132
CCOC(=O)c1c(C)[nH]c(N=Nc2ccccc2C)c1C	.	.	.	12	.
CCOC(=O)N1CCN(c2nnnn2-c2ccccc2)CC1	1	13	101	-2	-26*
Cn1c(SCC(=O)N(C2CCCCC2)C2CCCCC2)nnc1-c1cccs1	-14	17	81	.	45
Cc1cc(C(=O)NNC(=S)NC(C)c2ccccc2)c2ccccc2n1 (configuration not stated)	.	.	.	-14	.
Cc1ccc(/C=C/C2=Cc3c(sc(NC(=O)CSc4n[nH]c(N)n4)c3C#N)C(C)(C)C2)o1	-3	5	.	.	-1.5*
CCN=c1scc(-c2ccc3c(c2)NC(=O)CO3)n1N=C1CCCC1	36*	26	.	.	126
O=C(c1cccc(F)c1)N1CCN(c2cccc(C(F)(F)F)c2)CC1	-4	4	.	.	156
COc1ccc(Cl)cc1NC(=O)CCN1CCN(c2ccccc2C)CC1	.	4	.	34	86
CCOc1ccc(-c2n[nH]c(C)c2Oc2ccccc2OC)c(O)c1	6	4	77	.	86
CCOc1cc(C2c3c(n[nH]c3C)C(=O)N2c2ccc(Br)cc2)ccc1O (configuration not stated)	-3	18	37*	2	91
CCOP(=O)(c1ccccc1Cl)C1(O)CCCCC1 (configuration not stated)	2	-2	82	-18	-28*
CCOC(=O)N1CCN(C(=O)C2CCCN(Cc3nc(-c4ccc(Cl)cc4)oc3C)C2)CC1 (configuration not stated)	49*	32	.	17	46
COc1ccc(-c2noc(CCC(=O)N3CCN(c4cc(C)ccc4C)CC3)n2)cc1	.	10	.	.	110
CC1CCCCC1NS(=O)(=O)c1ccc(S(=O)(=O)NCc2ccncc2)cc1 (configuration not stated)	92*	14	94	.	104
Cc1occc1-c1nnc(SCC(=O)c2cc3ccccc3oc2=O)o1	9	13	104	4	100
CCOc1ccc2ccccc2c1C(=O)N1CCN(c2ccccc2)CC1	85*	18	74	-143	65
CC(O)CCc1nc2ccc(C(=O)O)cc2[nH]1 (configuration not stated)	7	19	96	-16	-19*
COc1ccc(-n2c(SCC(=O)N3CCCC3)nc3c([nH]c4ccccc43)c2=O)cc1	2	19	.	.	73
CCc1nc(C)ccc1OCC(=O)NCCCN(C)C	0	14	87	12	-28*
COc1ccc2ncn(-c3ccccc3)c2c1	2	-1	101	75*	78
SMILES	Jurkat tox 60K	HEK293 NFkB inh	SKBR3 24h inh	Htt clearance	HER2 expr 66K
Cc1cccc(-n2ncc3c(N(C)C4CCCCC4)ncnc32)c1	6	62*	.	.	106
Cc1ccc(Cl)cc1N1CCN(Cc2nc3c(c(=O)[nH]c(=O)n3C)n2Cc2ccccc2F)CC1	6	11	.	.	3.2*
N#Cc1c(-c2ccco2)cc(-c2ccccn2)nc1N	1	-9	119	26	-1.2*
COc1cc2c(c(OC)c1)C(c1cccc(OC)c1OC)CC(=O)N2 (configuration not stated)	2	9	.	.	91
Cc1nnc(SCc2nnc(-c3ccccc3Br)o2)n1-c1ccccc1	10	20	.	.	-12*
N#Cc1ccc(-c2ccco2)nc1SCc1ccccc1	7	15	117	-25	-0.7*
CCC(Sc1nc2cc3c(cc2c(=O)n1Cc1ccco1)OCO3)C(=O)Nc1cccc(OC)c1 (configuration not stated)	.	17	.	.	-17*
CCCCOc1ccc(C(=O)Nc2ccncc2)cc1	91*	9	77	.	100
CCCCc1ccc(-c2ccc(Br)cc2)nc1	.	.	.	-119	.
O=c1cc(-c2ccccc2)[nH]n1-c1ccc([N+](=O)[O-])cc1	.	.	.	50	.
O=S(=O)(C/C(=C/CO)S(=O)(=O)c1ccccc1)c1ccccc1	98*	18	154	-77	-21*
Cc1cc(C)cc(N(CC(=O)N2CCOCC2)S(=O)(=O)c2ccccc2)c1	.	.	.	39	.
COc1cccc(Cn2nnc(C(=O)NCc3ccccc3Cl)c2N)c1	-3	7	.	-134	95
CC(=O)Nc1ccc(NC(=O)CN(c2ccccc2Cl)S(C)(=O)=O)cc1	2	10	83	31	173
O=C1NCCCC2c3c(cc(Br)c(O)c3Br)OC12N1CCOCC1 (configuration not stated)	-10	-3	113	15	79
COc1ccc(Br)cc1C1NC(=O)c2c(sc3c2CCN(C)C3)N1 (configuration not stated)	5	-6	43*	.	92
Cc1ccc(Oc2nccc(-c3ccc(Cl)cc3)n2)cc1	.	.	.	-14	.
[N-]=[N+]=CC(=O)CC(c1ccccc1)N1C(=O)c2ccccc2C1=O (configuration not stated)	9	17	88	.	-28*
CCOc1ccc(NC(=O)C2CC(=O)N(CC)C(=Nc3ccc4c(c3)OCO4)S2)cc1 (configuration not stated)	-3	12	.	.	50
Cc1ccc2oc3c(c(=O)c2c1)C(c1cccc(Br)c1)N(Cc1ccco1)C3=O (configuration not stated)	-8	-3	91	.	64
CCN1/C(=C/C(=O)c2ccco2)Sc2ccccc21	12	12	.	19	-0.5*
CCOC(=O)C1=C(N)OC2=C(C(=O)CC(C)(C)C2)C1c1ccco1 (configuration not stated)	-10	2	91	?	94
COc1ccc(CN2CCN(C)CC2)cc1OCc1ccccc1	6	13	.	74*	126
CC1(C)NC(=O)N(CC(O)CN2C(=O)NC(C)(C)C2=O)C1=O	11	-11	43*	-15	107
CCC(Sc1nc2cc3c(cc2c(=O)n1Cc1ccco1)OCO3)C(=O)Nc1ccccc1OC (configuration not stated)	.	17	.	.	20
O=C(NCc1ccco1)c1noc2c1CCCCC2	-4	-6	93	.	94
Cc1ccc(C(c2sc3nc(C)nn3c2O)N2CCN(c3ccccc3F)CC2)cc1 (configuration not stated)	-2	12	93	5	-18*
CCCOc1ccc2ccccc2c1/C=N/n1c(C)nnc1-n1nc(C)cc1C	82*	1	95	.	102
CC(C)c1ccc(-c2noc(C3CCCN(C(=O)c4ccc(F)cc4F)C3)n2)cc1 (configuration not stated)	9	7	106	.	66

Bioassay records (PubChem BioAssay)
